Laboratory results: ChEMBL document CHEMBL3797060, “Discovery of 5-Chloro-1-(5-chloro-2-(methylsulfonyl)benzyl)-2-imino-1,2-dihydropyridine-3-carboxamide (TAK-259) as a Novel, Selective, and Orally Active α1D Adrenoceptor Antagonist with Antiurinary Frequency Effects: Reducing Human Ether-a-go-go-Related Gene (hERG) Liabilities” (J Med Chem, 2016)

Test system: Urinary bladder
Experiment: Inhibition of (R)-(-)-phenylephrine hydrochloride-induced contractions in Wistar rat bladder with outlet obstruction treated every 30 minutes post (R)-(-)-phenylephrine hydrochloride challenge
Format: functional
Conditions: not given

Compound	inhibition
CS(=O)(=O)c1ccc(Cl)cc1Cn1cc(Cl)cc(C(N)=O)c1=N	Dose-dependent effect
C[C@H](c1cccc(C#N)c1)n1cc(Cl)cc(C(N)=O)c1=N [(R)-9s]	Dose-dependent effect

Same assay, conditions: 0.5 h

Compound	IC30 [nM]
CS(=O)(=O)c1ccc(Cl)cc1Cn1cc(Cl)cc(C(N)=O)c1=N	12
C[C@H](c1cccc(C#N)c1)n1cc(Cl)cc(C(N)=O)c1=N [(R)-9s]	15

Test system: not listed separately
Experiment: AUC in rat at 1 mg/kg, po administered via cassette dosing by LC/MS/MS analysis
Format: ADME, organism-based
Conditions: in vivo
In short: (§1)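 Fed rats dosed orally at 1 mg/kg as 0.5% methylcellulose suspension by cassette dosing; bioavailability also uses an iv arm of 0.1 mg/kg in DMA/1,3-butanediol (1:1). Plasma obtained from blood by centrifugation, deproteinized, and measured by LC/MS/MS. Values are averages of three rats.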

Compound	AUC [ng·h/mL]
N=c1c(C(N)=O)cc(Cl)cn1Cc1cc(Cl)cc(C(N)=O)c1	10.8
CS(=O)(=O)c1ccc(Cl)cc1Cn1cc(Cl)cc(C(N)=O)c1=N	358
C[C@H](c1cccc(C#N)c1)n1cc(Cl)cc(C(N)=O)c1=N [(R)-9s]	368

Test system: Rattus norvegicus
Experiment: Reduction of urinary frequency in po dosed Sprague-Dawley rat with cyclophosphamide-induced cystitis assessed as increased voiding intervals administered at voiding intervals less <7.2 mins measured after 5 to 35 mins by cystometrogram
Format: functional
Conditions: Urine, read-out: MED

Compound	minimal effective dose [µg/kg]
CS(=O)(=O)c1ccc(Cl)cc1Cn1cc(Cl)cc(C(N)=O)c1=N	10
C[C@H](c1cccc(C#N)c1)n1cc(Cl)cc(C(N)=O)c1=N [(R)-9s]	10

Test system: Rattus norvegicus
Experiment: Inhibition of nonvoiding contractions during urinary storage phase in iv dosed Wistar rat with bladder outlet obstruction after 10 mins by cystometrogram
Format: functional
Conditions: not given

Compound	inhibition
CS(=O)(=O)c1ccc(Cl)cc1Cn1cc(Cl)cc(C(N)=O)c1=N	Dose-dependent effect
C[C@H](c1cccc(C#N)c1)n1cc(Cl)cc(C(N)=O)c1=N [(R)-9s]	Dose-dependent effect

Same assay, conditions: read-out: ID50 (the source's name)

Compound	ED50 [µg/kg]
CS(=O)(=O)c1ccc(Cl)cc1Cn1cc(Cl)cc(C(N)=O)c1=N	1.3
C[C@H](c1cccc(C#N)c1)n1cc(Cl)cc(C(N)=O)c1=N [(R)-9s]	4.4

Test system: not listed separately
Experiment: Cmax in rat at 1 mg/kg, po administered via cassette dosing by LC/MS/MS analysis
Format: ADME, organism-based
Design: dose 1 mg/kg, route oral
Conditions: in vivo
In short: as §1

Compound	Cmax [ng/mL]
N=c1c(C(N)=O)cc(Cl)cn1Cc1cc(Cl)cc(C(N)=O)c1	3.2
CS(=O)(=O)c1ccc(Cl)cc1Cn1cc(Cl)cc(C(N)=O)c1=N	60.2
C[C@H](c1cccc(C#N)c1)n1cc(Cl)cc(C(N)=O)c1=N [(R)-9s]	142

Test system: not listed separately
Experiment: Oral bioavailability in rat at 1 mg/kg administered via cassette dosing by LC/MS/MS analysis
Format: ADME, organism-based
Conditions: in vivo
In short: as §1

Compound	bioavailability [%]
N=c1c(C(N)=O)cc(Cl)cn1Cc1cc(Cl)cc(C(N)=O)c1	3
CS(=O)(=O)c1ccc(Cl)cc1Cn1cc(Cl)cc(C(N)=O)c1=N	84.5
C[C@H](c1cccc(C#N)c1)n1cc(Cl)cc(C(N)=O)c1=N [(R)-9s]	86

Biological target: hERG (KCNH2) (Homo sapiens, UniProt Q12809)
Experiment: Inhibition of human ERG channel expressed in CHO cells assessed as peak tail current at 10 uM incubated for 5 mins by patch-clamp assay
Format: cell-based
Conditions: CHO cells expressing human ERG channel
In short: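 CHO cells stably expressing hERG, grown at 32 °C, 5% CO2 in Ham's F-12 with 10% FBS and 500 µg/mL Geneticin. Population patch clamp with PBS (Ca/Mg) outside, KCl/MgCl2/EGTA/HEPES pH 7.3 inside, amphotericin B perforation. Holding −80 mV, step to 40 mV 2 s, then −50 mV 2 s. Peak tail current taken before and after 5 min compound exposure, inhibition = 100 − post/pre×100, n = 3 or 4.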

Sequence of hERG (KCNH2) (Q12809 whole entry): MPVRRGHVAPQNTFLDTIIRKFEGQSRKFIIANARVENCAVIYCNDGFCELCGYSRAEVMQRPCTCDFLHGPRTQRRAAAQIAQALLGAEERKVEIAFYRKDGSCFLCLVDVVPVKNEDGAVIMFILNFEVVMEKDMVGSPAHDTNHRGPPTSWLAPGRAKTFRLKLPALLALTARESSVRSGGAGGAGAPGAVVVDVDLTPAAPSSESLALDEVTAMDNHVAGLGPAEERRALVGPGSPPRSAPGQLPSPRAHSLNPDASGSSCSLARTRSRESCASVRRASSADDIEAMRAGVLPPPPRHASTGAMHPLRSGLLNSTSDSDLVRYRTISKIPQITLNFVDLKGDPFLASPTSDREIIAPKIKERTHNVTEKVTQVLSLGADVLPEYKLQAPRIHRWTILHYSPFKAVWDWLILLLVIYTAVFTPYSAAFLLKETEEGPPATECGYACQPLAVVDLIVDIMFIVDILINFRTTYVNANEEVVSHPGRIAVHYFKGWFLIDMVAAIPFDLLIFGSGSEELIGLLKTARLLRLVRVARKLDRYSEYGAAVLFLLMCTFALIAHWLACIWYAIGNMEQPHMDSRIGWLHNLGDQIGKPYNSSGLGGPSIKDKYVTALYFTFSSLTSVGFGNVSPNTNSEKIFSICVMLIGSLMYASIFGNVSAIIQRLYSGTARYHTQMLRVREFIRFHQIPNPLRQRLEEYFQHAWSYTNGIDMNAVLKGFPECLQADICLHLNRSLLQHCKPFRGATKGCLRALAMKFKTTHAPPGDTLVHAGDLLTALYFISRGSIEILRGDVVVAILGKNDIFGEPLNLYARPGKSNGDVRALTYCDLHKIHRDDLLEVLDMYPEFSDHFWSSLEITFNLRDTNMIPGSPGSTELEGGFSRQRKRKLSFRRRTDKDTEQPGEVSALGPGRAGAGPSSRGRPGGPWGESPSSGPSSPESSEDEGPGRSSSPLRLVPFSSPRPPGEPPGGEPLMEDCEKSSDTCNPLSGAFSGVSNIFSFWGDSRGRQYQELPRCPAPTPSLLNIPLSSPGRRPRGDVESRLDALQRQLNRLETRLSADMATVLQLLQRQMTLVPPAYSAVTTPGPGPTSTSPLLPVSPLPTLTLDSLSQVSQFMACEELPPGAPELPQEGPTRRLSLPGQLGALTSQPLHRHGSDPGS

Compound	inhibition at 5 min, 10 µM [%]
CC(c1cccc(Cl)c1)n1cc(Cl)cc(C(N)=O)c1=N (stereo unspecified)	48
CC(c1cccc(S(C)(=O)=O)c1)n1cc(Cl)cc(C(N)=O)c1=N (stereo unspecified)	19
N#Cc1ccc(Cl)cc1Cn1cc(Cl)cc(C(N)=O)c1=N	59
CC(c1cccc(C#N)c1)n1cc(Cl)cc(C(N)=O)c1=N (stereo unspecified)	32
N#Cc1cc(Cl)cc(Cn2cc(Cl)cc(C(N)=O)c2=N)c1	71
C[C@@H](c1cccc(C#N)c1)n1cc(Cl)cc(C(N)=O)c1=N [(S)-9s]	57
N=c1c(C(N)=O)cc(Cl)cn1Cc1cc(Cl)cc(C(N)=O)c1	13
CS(=O)(=O)c1ccc(Cl)cc1Cn1cc(Cl)cc(C(N)=O)c1=N	16
CS(=O)(=O)c1ccc(Cn2cc(Cl)cc(C(N)=O)c2=N)cc1Cl	13
CS(=O)(=O)c1cc(Cl)cc(Cn2cc(Cl)cc(C(N)=O)c2=N)c1	14
C[C@H](c1cccc(C#N)c1)n1cc(Cl)cc(C(N)=O)c1=N [(R)-9s]	25
N#Cc1ccc(Cn2cc(Cl)cc(C(N)=O)c2=N)cc1Cl	74
N=c1c(C(N)=O)cc(Cl)cn1Cc1cccc(Cl)c1	47
N=c1c(C(N)=O)cc(Cl)cn1Cc1ccc(C(N)=O)c(Cl)c1	10

Species on record: Homo sapiens
Experiment: Selectivity ratio of Ki for human alpha1A adrenergic receptor to Ki for human alpha1D adrenergic receptor
Conditions: not given
In short: (§2)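 Membranes from CHO-K1 cells stably expressing human α1A, α1B or α1D receptors (10 µg protein) incubated 60 min at room temperature with 2.5 nmol/L 7-methoxy[3H]-prazosin and 12 compound concentrations in Tris-HCl pH 7.5 buffer with MgCl2, EDTA, 0.5% BSA. Bound counts taken after filtration; nonspecific binding defined with 10 µmol/L phentolamine.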

Compound	Ratio Ki
N=c1c(C(N)=O)cc(Cl)cn1Cc1cc(Cl)cc(C(N)=O)c1	> 730
CCOc1ccccc1OCCN[C@H](C)Cc1ccc(OC)c(S(N)(=O)=O)c1	0.7
CS(=O)(=O)c1ccc(Cl)cc1Cn1cc(Cl)cc(C(N)=O)c1=N	200
C[C@H](c1cccc(C#N)c1)n1cc(Cl)cc(C(N)=O)c1=N [(R)-9s]	> 1700

Test system: not listed separately
Experiment: Mean residence time in rat at 1 mg/kg, po administered via cassette dosing by LC/MS/MS analysis
Format: ADME, organism-based
Conditions: in vivo
In short: as §1

Compound	MRT [h]
N=c1c(C(N)=O)cc(Cl)cn1Cc1cc(Cl)cc(C(N)=O)c1	2.47
CS(=O)(=O)c1ccc(Cl)cc1Cn1cc(Cl)cc(C(N)=O)c1=N	4.53
C[C@H](c1cccc(C#N)c1)n1cc(Cl)cc(C(N)=O)c1=N [(R)-9s]	3.14

Test system: not listed separately
Experiment: Volume of distribution at steady state in rat at 0.1 mg/kg, iv administered via cassette dosing by LC/MS/MS analysis
Format: ADME, organism-based
Conditions: in vivo, read-out: Vdss
In short: (§3)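 Cassette dosing iv at 0.1 mg/kg in DMA/1,3-butanediol (1:1) to fed rats. Blood collected after dosing and centrifuged to plasma, which was deproteinized and centrifuged; supernatant concentrations measured by LC/MS/MS.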

Compound	Vd [L/kg]
N=c1c(C(N)=O)cc(Cl)cn1Cc1cc(Cl)cc(C(N)=O)c1	3.21
CS(=O)(=O)c1ccc(Cl)cc1Cn1cc(Cl)cc(C(N)=O)c1=N	4.43
C[C@H](c1cccc(C#N)c1)n1cc(Cl)cc(C(N)=O)c1=N [(R)-9s]	4.68

Test system: not listed separately
Experiment: Total clearance in rat at 0.1 mg/kg, iv administered via cassette dosing by LC/MS/MS analysis
Format: ADME, organism-based
Conditions: in vivo
In short: as §3

Compound	clearance [mL/min/kg]
N=c1c(C(N)=O)cc(Cl)cn1Cc1cc(Cl)cc(C(N)=O)c1	47.2
CS(=O)(=O)c1ccc(Cl)cc1Cn1cc(Cl)cc(C(N)=O)c1=N	39.9
C[C@H](c1cccc(C#N)c1)n1cc(Cl)cc(C(N)=O)c1=N [(R)-9s]	39.2

Biological target: T1, Alpha-1D adrenergic receptor (Homo sapiens, UniProt P25100)
T1 sequence (P25100 whole entry): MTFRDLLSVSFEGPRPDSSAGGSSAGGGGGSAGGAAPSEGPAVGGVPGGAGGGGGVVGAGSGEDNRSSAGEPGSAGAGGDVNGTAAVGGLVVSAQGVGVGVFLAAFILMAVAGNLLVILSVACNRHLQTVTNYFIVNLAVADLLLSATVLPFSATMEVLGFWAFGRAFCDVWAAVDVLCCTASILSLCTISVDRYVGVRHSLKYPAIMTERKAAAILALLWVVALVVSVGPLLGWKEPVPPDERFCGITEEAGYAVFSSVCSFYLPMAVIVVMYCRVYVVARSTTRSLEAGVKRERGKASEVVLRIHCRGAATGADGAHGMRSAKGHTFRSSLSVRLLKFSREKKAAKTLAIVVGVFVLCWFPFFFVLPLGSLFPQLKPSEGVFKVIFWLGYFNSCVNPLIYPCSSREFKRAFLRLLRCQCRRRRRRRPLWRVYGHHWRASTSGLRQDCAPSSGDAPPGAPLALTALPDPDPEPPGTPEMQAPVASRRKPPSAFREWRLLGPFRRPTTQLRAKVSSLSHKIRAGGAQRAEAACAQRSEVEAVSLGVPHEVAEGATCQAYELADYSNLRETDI
Experiment: Displacement of 7-methoxy-[3H]-prazosin from human alpha1D adrenergic receptor expressed in CHO-K1 cell membranes incubated for 60 mins by liquid scintillation counting analysis
Conditions: not given
In short: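 CHO-K1 stable-line membranes (10 µg protein), 2.5 nmol/L ligand, Tris-HCl pH 7.5 with MgCl2, EDTA and 0.5% BSA, 12 compound concentrations, room temperature. Filtered and counted; nonspecific binding with 10 µmol/L phentolamine. IC50 by logistic regression, converted to Ki by Cheng-Prusoff with Kd 0.93 (α1A), 0.35 (α1B), 0.26 (α1D) nmol/L. Triplicate mean, 95% CI.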

Compound	Ki [nM]
N=c1c(C(N)=O)cc(Cl)cn1Cc1cccc(C(N)=O)c1	26
CCNC(=O)c1cc(Cl)cn(Cc2ccccc2)c1=N	> 940
CC(c1cccc(Cl)c1)n1cc(Cl)cc(C(N)=O)c1=N (stereo unspecified)	0.66
CC(c1cccc(S(C)(=O)=O)c1)n1cc(Cl)cc(C(N)=O)c1=N (stereo unspecified)	15
N#Cc1ccc(Cl)cc1Cn1cc(Cl)cc(C(N)=O)c1=N	8.5
CC(c1cccc(C#N)c1)n1cc(Cl)cc(C(N)=O)c1=N (stereo unspecified)	3.4
N#Cc1cc(Cl)cc(Cn2cc(Cl)cc(C(N)=O)c2=N)c1	0.86
C[C@@H](c1cccc(C#N)c1)n1cc(Cl)cc(C(N)=O)c1=N [(S)-9s]	130
N=c1c(C(N)=O)cc(Cl)cn1Cc1cc(Cl)cc(C(N)=O)c1	3.7
CS(=O)(=O)c1ccc(Cl)cc1Cn1cc(Cl)cc(C(N)=O)c1=N	1.1
CS(=O)(=O)c1ccc(Cn2cc(Cl)cc(C(N)=O)c2=N)cc1Cl	9.4
CS(=O)(=O)c1cc(Cl)cc(Cn2cc(Cl)cc(C(N)=O)c2=N)c1	4.8
C[C@H](c1cccc(C#N)c1)n1cc(Cl)cc(C(N)=O)c1=N [(R)-9s]	1.6
N#Cc1ccc(Cn2cc(Cl)cc(C(N)=O)c2=N)cc1Cl	11
N=c1c(C(N)=O)cc(Cl)cn1Cc1cccc(Cl)c1	2.6
N=c1c(C(N)=O)cc(Cl)cn1Cc1ccc(C(N)=O)c(Cl)c1	65

Species on record: Homo sapiens
Experiment: Selectivity ratio of Ki for human alpha1B adrenergic receptor to Ki for human alpha1D adrenergic receptor
Conditions: not given
In short: as §2

Compound	Ratio Ki
N=c1c(C(N)=O)cc(Cl)cn1Cc1cc(Cl)cc(C(N)=O)c1	> 320
CCOc1ccccc1OCCN[C@H](C)Cc1ccc(OC)c(S(N)(=O)=O)c1	11
CS(=O)(=O)c1ccc(Cl)cc1Cn1cc(Cl)cc(C(N)=O)c1=N	800
C[C@H](c1cccc(C#N)c1)n1cc(Cl)cc(C(N)=O)c1=N [(R)-9s]	> 750
